Assay results: ChEMBL document CHEMBL3779767, “Identification of potent and selective MTH1 inhibitors” (Bioorg Med Chem Lett, 2016)
Values after ≈ are worked out from the molar mass of the structure shown. Active and inactive are the calls of the source. No cut-off for these calls is given here.

Legend:
[1] = tested on: Tyrosine-protein kinase ABL1 (Homo sapiens), P00519 [E255K]; assay: Inhibition of partial length human ABL1 E255K mutant phosphorylation expressed in mammalian system at 1 uM
Outline: (§1)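 Single-point screen within a 97-kinase profiling panel, with the test compound at 1 µM.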

[2] = tested on: Tyrosine-protein kinase ABL1 (Homo sapiens), P00519 [T315I]; assay: Inhibition of partial length human ABL1 T315I mutant phosphorylation expressed in mammalian system at 1 uM; outline: as §1
[3] = target: Tyrosine-protein kinase ABL1 (Homo sapiens) (UniProt P00519); assay: Inhibition of partial length human ABL1 expressed in mammalian system at 1 uM; outline: as §1
[4] = target: Atypical kinase COQ8A, mitochondrial (Homo sapiens) (UniProt Q8NI60); assay: Inhibition of partial length human ADCK3 expressed in bacterial system at 1 uM; outline: as §1
Sequence of Atypical kinase COQ8A, mitochondrial (Homo sapiens) (Q8NI60 163-647 limits assumed): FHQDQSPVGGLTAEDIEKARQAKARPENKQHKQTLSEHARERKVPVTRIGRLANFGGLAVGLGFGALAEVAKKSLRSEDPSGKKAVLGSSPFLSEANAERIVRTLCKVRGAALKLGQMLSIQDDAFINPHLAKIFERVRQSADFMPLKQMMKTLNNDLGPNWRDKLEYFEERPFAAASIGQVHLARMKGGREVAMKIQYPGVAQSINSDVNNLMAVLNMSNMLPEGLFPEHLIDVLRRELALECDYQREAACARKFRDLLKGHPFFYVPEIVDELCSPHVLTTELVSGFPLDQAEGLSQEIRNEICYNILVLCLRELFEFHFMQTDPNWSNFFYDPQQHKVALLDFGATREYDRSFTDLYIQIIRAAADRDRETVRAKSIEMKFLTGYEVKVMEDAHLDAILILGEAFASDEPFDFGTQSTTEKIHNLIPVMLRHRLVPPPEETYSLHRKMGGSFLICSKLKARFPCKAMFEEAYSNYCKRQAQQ

[5] = target: RAC-alpha serine/threonine-protein kinase (Homo sapiens) (UniProt P31749); assay: Inhibition of partial length human AKT1 expressed in bacterial system at 1 uM; outline: as §1
[6] = target: Bone morphogenetic protein receptor type-2 (Homo sapiens) (UniProt Q13873); assay: Inhibition of partial length human BMPR2 expressed in mammalian system at 1 uM; outline: as §1
[7] = target: Cyclin-dependent kinase 3 (Homo sapiens) (UniProt Q00526); assay: Inhibition of partial length human CDK3 expressed in bacterial system at 1 uM; outline: as §1
Sequence of Cyclin-dependent kinase 3 (Homo sapiens) (Q00526 whole entry, looked up, canonical isoform): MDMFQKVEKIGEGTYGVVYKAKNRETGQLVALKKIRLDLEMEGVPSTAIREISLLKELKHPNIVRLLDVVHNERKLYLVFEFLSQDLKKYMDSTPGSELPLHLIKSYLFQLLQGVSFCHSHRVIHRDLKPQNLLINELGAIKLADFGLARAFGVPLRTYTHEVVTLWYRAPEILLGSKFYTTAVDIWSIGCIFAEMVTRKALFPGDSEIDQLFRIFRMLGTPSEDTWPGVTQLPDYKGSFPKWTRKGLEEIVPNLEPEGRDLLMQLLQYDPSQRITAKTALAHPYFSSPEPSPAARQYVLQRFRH

[8] = target: Casein kinase I isoform gamma-2 (Homo sapiens) (UniProt P78368); assay: Inhibition of partial length human CSNK1G2 expressed in bacterial system at 1 uM; outline: as §1
[9] = target: Serine/threonine-protein kinase DCLK1 (Homo sapiens) (UniProt O15075); assay: Inhibition of partial length human DCAMKL1 expressed in mammalian system at 1 uM; outline: as §1
Sequence of Serine/threonine-protein kinase DCLK1 (Homo sapiens) (O15075 whole entry): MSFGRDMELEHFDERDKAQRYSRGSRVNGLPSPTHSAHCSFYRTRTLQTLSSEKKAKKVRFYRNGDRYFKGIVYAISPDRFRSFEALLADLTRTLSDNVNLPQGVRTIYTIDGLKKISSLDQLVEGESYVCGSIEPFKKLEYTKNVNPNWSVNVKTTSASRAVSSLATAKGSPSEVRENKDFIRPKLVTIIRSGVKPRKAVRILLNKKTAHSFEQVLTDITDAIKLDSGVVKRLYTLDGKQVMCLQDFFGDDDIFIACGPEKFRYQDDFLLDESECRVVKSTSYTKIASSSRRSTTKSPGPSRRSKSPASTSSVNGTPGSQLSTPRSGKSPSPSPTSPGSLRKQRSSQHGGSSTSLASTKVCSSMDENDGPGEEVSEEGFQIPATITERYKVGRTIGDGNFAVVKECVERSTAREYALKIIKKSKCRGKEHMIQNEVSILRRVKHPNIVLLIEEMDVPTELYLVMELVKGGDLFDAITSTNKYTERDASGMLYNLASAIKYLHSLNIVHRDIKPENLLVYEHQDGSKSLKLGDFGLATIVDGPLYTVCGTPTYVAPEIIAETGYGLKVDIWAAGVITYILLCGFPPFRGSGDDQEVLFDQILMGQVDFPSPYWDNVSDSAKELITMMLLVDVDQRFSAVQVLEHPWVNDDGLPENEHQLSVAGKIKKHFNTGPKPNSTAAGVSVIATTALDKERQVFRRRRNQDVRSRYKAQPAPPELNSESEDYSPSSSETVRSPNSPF

[10] = target: Epidermal growth factor receptor (Homo sapiens) (UniProt P00533); assay: Inhibition of partial length human EGFR expressed in bacterial system at 1 uM; outline: as §1
[11] = tested on: Epidermal growth factor receptor (Homo sapiens), P04626+P00533+Q15303+P21860 [L858R]; assay: Inhibition of partial length human EGFR L858R mutant expressed in bacterial system at 1 uM
Outline: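 Single-concentration screen at 1 µM test concentration, run as part of a commercial binding/activity profiling panel covering 97 kinases.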

[12] = target: Focal adhesion kinase 1 (Homo sapiens) (UniProt Q05397); assay: Inhibition of partial length human FAK expressed in bacterial system at 1 uM; outline: as §1
[13] = target: Fibroblast growth factor receptor 2 (Homo sapiens) (UniProt P21802); assay: Inhibition of partial length human FGFR2 expressed in bacterial system at 1 uM; outline: as §1
[14] = target: Insulin-like growth factor 1 receptor (Homo sapiens) (UniProt P08069); assay: Inhibition of partial length human IGF1R expressed in bacterial system at 1 uM; outline: as §1
Sequence of Insulin-like growth factor 1 receptor (Homo sapiens) (P08069 31-736 limits assumed): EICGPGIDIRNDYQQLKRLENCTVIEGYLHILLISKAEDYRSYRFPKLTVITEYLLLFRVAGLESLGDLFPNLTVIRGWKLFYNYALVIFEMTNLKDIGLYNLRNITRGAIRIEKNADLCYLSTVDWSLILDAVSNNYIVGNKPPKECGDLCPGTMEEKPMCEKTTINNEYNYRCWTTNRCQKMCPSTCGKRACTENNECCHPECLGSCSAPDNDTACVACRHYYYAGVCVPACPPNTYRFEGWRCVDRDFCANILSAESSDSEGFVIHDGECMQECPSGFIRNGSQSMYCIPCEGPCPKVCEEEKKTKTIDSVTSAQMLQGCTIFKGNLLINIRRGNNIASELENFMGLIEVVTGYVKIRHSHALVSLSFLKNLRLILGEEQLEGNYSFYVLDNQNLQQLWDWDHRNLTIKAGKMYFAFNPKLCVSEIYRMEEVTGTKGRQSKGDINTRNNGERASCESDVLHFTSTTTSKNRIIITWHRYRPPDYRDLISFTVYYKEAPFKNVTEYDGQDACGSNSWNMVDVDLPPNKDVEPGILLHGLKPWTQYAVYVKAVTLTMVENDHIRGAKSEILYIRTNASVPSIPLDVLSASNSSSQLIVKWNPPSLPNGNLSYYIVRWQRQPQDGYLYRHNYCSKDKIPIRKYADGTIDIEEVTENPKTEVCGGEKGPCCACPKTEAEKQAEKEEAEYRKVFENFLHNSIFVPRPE
Sequence of Insulin-like growth factor 1 receptor (Homo sapiens) (P08069 741-1367 limits assumed): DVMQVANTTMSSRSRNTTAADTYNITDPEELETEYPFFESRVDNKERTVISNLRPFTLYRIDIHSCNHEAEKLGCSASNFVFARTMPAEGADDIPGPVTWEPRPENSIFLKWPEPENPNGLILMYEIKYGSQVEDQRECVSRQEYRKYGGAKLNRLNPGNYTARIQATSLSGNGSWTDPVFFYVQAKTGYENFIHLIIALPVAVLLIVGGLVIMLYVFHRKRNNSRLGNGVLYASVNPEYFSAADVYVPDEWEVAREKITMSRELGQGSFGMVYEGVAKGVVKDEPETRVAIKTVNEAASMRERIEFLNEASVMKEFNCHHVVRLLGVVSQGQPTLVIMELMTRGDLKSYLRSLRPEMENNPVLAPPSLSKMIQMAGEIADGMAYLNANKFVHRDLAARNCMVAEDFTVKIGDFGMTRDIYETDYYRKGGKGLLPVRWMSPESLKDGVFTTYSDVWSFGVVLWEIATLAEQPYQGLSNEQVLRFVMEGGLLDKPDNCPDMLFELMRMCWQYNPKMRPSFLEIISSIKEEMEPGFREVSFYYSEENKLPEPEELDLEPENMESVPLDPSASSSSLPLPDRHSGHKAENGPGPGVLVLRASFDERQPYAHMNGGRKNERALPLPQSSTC

[15] = target: Inhibitor of nuclear factor kappa-B kinase subunit beta (Homo sapiens) (UniProt O14920); assay: Inhibition of partial length human IKKbeta expressed in mammalian system at 1 uM; outline: as §1
[16] = target: Tyrosine-protein kinase JAK2 (Homo sapiens) (UniProt O60674); assay: Inhibition of partial length human JAK2 JH1 catalytic domain expressed in mammalian system at 1 uM; outline: as §1
[17] = target: Mitogen-activated protein kinase 8 (Homo sapiens) (UniProt P45983); assay: Inhibition of partial length human JNK1 expressed in mammalian system at 1 uM; outline: as §1
[18] = target: MAP/microtubule affinity-regulating kinase 3 (Homo sapiens) (UniProt P27448); assay: Inhibition of partial length human MARK3 expressed in bacterial system at 1 uM; outline: as §1
[19] = target: MAP kinase-interacting serine/threonine-protein kinase 1 (Homo sapiens) (UniProt Q9BUB5); assay: Inhibition of partial length human MKNK1 expressed in mammalian system at 1 uM
Outline: (§2)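 Single-concentration screen across a panel of 97 kinases, with the test compound at 1 uM.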

[20] = target: Serine/threonine-protein kinase PAK 4 (Homo sapiens) (UniProt O96013); assay: Inhibition of partial length human PAK4 expressed in bacterial system at 1 uM; outline: as §2
[21] = target: 3-phosphoinositide-dependent protein kinase 1 (Homo sapiens) (UniProt O15530); assay: Inhibition of partial length human PDPK1 expressed in bacterial system at 1 uM; outline: as §2
[22] = target: Serine/threonine-protein kinase PLK3 (Homo sapiens) (UniProt Q9H4B4); assay: Inhibition of partial length human PLK3 expressed in mammalian system at 1 uM; outline: as §2
Sequence of Serine/threonine-protein kinase PLK3 (Homo sapiens) (Q9H4B4 whole entry, looked up): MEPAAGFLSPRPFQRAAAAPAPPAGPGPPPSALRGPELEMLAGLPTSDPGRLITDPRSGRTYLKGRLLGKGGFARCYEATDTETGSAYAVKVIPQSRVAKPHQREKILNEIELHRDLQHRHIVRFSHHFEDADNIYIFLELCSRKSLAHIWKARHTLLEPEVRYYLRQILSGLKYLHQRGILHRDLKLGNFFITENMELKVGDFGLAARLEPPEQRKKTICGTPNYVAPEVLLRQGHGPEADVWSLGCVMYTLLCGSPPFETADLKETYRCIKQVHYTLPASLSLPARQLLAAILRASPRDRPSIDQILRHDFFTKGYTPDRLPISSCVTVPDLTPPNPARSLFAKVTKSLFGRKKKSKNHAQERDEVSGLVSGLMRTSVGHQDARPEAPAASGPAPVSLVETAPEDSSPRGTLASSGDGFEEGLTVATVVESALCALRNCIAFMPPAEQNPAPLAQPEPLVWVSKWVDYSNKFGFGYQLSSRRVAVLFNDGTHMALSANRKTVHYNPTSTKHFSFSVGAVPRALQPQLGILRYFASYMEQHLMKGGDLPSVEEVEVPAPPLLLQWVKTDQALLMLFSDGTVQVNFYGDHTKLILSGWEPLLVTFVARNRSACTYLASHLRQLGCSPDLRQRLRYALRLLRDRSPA

[23] = target: Protein kinase C epsilon type (Homo sapiens) (UniProt Q02156); assay: Inhibition of partial length human PRKCE expressed in mammalian system at 1 uM; outline: as §2
[24] = target: Proto-oncogene tyrosine-protein kinase receptor Ret (Homo sapiens) (UniProt P07949); assay: Inhibition of partial length human RET expressed in bacterial system at 1 uM; outline: as §2
[25] = target: Rho-associated protein kinase 2 (Homo sapiens) (UniProt O75116); assay: Inhibition of partial length human ROCK2 expressed in mammalian system at 1 uM; outline: as §2
[26] = target: NUAK family SNF1-like kinase 2 (Homo sapiens) (UniProt Q9H093); assay: Inhibition of partial length human SNARK expressed in mammalian system at 1 uM; outline: as §2
Sequence of NUAK family SNF1-like kinase 2 (Homo sapiens) (Q9H093 whole entry): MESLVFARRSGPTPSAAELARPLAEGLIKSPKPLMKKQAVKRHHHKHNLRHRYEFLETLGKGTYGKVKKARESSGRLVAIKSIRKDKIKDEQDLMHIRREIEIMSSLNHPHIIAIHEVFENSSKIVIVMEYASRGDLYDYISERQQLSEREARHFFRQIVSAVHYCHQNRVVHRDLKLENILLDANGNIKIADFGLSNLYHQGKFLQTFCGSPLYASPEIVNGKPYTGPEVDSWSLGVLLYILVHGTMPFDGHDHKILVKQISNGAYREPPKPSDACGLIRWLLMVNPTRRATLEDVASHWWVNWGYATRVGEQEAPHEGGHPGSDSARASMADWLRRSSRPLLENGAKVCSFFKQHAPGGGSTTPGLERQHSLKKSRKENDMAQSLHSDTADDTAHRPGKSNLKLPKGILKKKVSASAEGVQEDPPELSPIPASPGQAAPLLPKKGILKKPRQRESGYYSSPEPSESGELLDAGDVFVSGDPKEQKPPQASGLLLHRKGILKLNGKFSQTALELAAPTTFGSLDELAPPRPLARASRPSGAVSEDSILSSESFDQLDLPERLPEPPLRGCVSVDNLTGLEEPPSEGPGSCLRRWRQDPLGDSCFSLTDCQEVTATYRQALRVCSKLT

[27] = target: Proto-oncogene tyrosine-protein kinase Src (Homo sapiens) (UniProt P12931); assay: Inhibition of partial length human SRC expressed in bacterial system at 1 uM; outline: as §2
Sequence of Proto-oncogene tyrosine-protein kinase Src (Homo sapiens) (P12931 2-536 limits assumed): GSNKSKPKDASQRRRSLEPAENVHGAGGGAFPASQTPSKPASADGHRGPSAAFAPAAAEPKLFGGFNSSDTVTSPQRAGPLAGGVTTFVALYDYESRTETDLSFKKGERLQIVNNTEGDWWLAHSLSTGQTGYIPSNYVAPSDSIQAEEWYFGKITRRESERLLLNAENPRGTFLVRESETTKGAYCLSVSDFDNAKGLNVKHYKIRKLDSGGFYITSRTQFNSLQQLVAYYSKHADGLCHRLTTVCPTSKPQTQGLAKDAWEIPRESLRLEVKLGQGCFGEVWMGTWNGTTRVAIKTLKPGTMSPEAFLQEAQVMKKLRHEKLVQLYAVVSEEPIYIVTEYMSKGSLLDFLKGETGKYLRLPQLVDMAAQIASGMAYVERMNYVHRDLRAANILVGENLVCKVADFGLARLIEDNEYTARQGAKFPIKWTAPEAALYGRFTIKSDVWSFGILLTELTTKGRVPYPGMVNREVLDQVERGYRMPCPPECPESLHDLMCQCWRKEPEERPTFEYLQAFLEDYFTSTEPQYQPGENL

[28] = target: Vascular endothelial growth factor receptor 2 (Homo sapiens) (UniProt P35968); assay: Inhibition of partial length human VEGFR2 expressed in mammalian system at 1 uM; outline: as §2
[29] = Half life in rat plasma; type: ADME, cell-free
Outline: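 Plasma stability was measured in human and rat plasma, with half-life reported in hours.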

[30] = Solubility of the compound in PBS at pH 7; type: physicochemical
Outline: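 Aqueous solubility was determined in sodium phosphate buffer at pH 7.0.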

[31] = Fraction unbound in human plasma; type: ADME, cell-free
[32] = tested on: NCI-H358; assay: Antiproliferative activity against human NCI-H358 cells assessed as change in phenotypic response measured after prolonged treatment; type: functional, cell-based
[33] = tested on: A549; assay: Antiproliferative activity against human A549 cells assessed as change in phenotypic response measured after prolonged treatment; type: functional, cell-based
[34] = tested on: HCT-116; assay: Antiproliferative activity against human HCT116 cells assessed as change in phenotypic response measured after prolonged treatment; type: functional, cell-based
[35] = tested on: BJ; assay: Cytotoxicity against human BJ cells assessed as change in phenotypic response up to 50 uM; type: cell-based
[36] = tested on: MRC5; assay: Cytotoxicity against human MRC5 cells assessed as change in phenotypic response up to 50 uM; type: cell-based
[37] = tested on: NCI-H460; assay: Antiproliferative activity against human NCI-H460 cells assessed as change in phenotypic response up to 50 uM; type: functional, cell-based
[38] = tested on: SW480; assay: Antiproliferative activity against human SW480 cells assessed as change in phenotypic response up to 50 uM; type: functional, cell-based
[39] = tested on: U2OS; assay: Antiproliferative activity against human U2OS cells assessed as change in phenotypic response up to 50 uM; type: functional, cell-based
[40] = tested on: BJ; assay: Cytotoxicity against human BJ cells assessed as change in phenotypic response measured after prolonged treatment; type: cell-based
[41] = tested on: MRC5; assay: Cytotoxicity against human MRC5 cells assessed as change in phenotypic response measured after prolonged treatment; type: cell-based
[42] = tested on: UOK 262; assay: Antiproliferative activity against human UOK 262 cells assessed as change in phenotypic response up to 50 uM; type: functional, cell-based

In the case of `Cc1cnc(N)nc1OCC(C)(C)CO`, the inhibition [1] is reported as “inactive”, the inhibition [2] is reported as “inactive” and the inhibition [3] is reported as “inactive”. For the same molecule, the inhibition [4] was “inactive”, the inhibition [5] was “inactive” and the inhibition [6] was “inactive”. For the same molecule, the inhibition [7] was “inactive”, the inhibition [8] was “inactive” and the inhibition [9] was “inactive”. The inhibition [10] was “inactive”, the inhibition [11] was “inactive” and the inhibition [12] was “inactive”. For the same molecule, the inhibition [13] was “inactive”, the inhibition [14] was “inactive” and the inhibition [15] was “inactive”. For the same molecule, the inhibition [16] was “inactive”, the inhibition [17] was “inactive” and the inhibition [18] was “inactive”. The inhibition [19] was “inactive”, the inhibition [20] was “inactive” and the inhibition [21] was “inactive”. The inhibition [22] was “inactive”, the inhibition [23] was “inactive” and the inhibition [24] was “inactive”. For the same molecule, the inhibition [25] was “inactive”, the inhibition [26] was “inactive” and the inhibition [27] was “inactive”. The inhibition [28] was “inactive”, the half-life [29] was 86 h and the solubility [30] was 75.6 µM (≈ 16 µg/mL). The fraction unbound [31] was 0.46, the Activity [32] was “inactive” and the Activity [33] was “inactive”. For the same molecule, the Activity [34] was “inactive”, the Activity [35] was “Non-toxic” and the Activity [36] was “Non-toxic”. The Activity [37] was “inactive”, the Activity [38] was “inactive” and the Activity [39] was “inactive”. The Activity [40] was “Non-toxic”, the Activity [41] was “Non-toxic” and the Activity [42] was “inactive”.
